The text below walks through data of ChEMBL document CHEMBL2321692, “De novo fragment design: a medicinal chemistry approach to fragment-based lead generation” (J Med Chem, 2013).

In test [1] the test system is Hepatitis C virus. The test is described as follows: Inhibition of HCV NS5B570n-Con1 expressed in Escherichia coli assessed as radiolabeled nucleotide monophosphate incorporation into acid-insoluble RNA products after 2 hrs by scintillation counting analysis. The conditions noted are these: Con1, 2 h. The arrangement: species or system Hepacivirus hominis. The procedure, abridged:
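IC₅₀ in the NS5B polymerase enzyme assay using genotype 1b NS5B, Con1 strain.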

The nature of test [2]: Binding affinity to HCV NS5B570n-BK expressed in Escherichia coli by surface plasma resonance assay. The format is cell-free, Hepatitis C virus (isolate BK). The gist of the method: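 Kinetic dissociation constant (K_D) measured against genotype 1b NS5B polymerase, BK strain, by surface plasmon resonance.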
Test [3] is described as follows: Inhibition of HCV NS5B570n-BK expressed in Escherichia coli assessed as radiolabeled nucleotide monophosphate incorporation into acid-insoluble RNA products after 2 hrs by scintillation counting analysis. The arrangement: species or system Hepatitis C virus (isolate BK).

The structures appear in SMILES notation.

Regarding `Cc1ccccc1Oc1cccc(-c2ccc[nH]c2=O)c1`, the IC50 in test [1] was found to be 80 µM.
As to `CC(C)(C)c1cccc(-c2ccc[nH]c2=O)c1`, the IC50 in test [1] is 4 µM. Besides, the affinity in test [2], expressed as Kd, was 5.8 µM.
Consider `CC(C)(C)c1ccc(Cc2ccc[nH]c2=O)cc1`, for which the IC50 in test [1] amounted to 431 µM.
`COc1ccc(-c2ccc[nH]c2=O)cc1C(C)(C)C` yielded a Kd in test [2] of 0.57 µM.
Regarding `c1ccc(NNc2ncnc3[nH]ncc23)cc1`, the affinity in test [2], expressed as Kd, was 78 µM. Besides, in test [3], the IC50 was found to be 130 µM.
`CC(C)(C)c1ccc(CN2C(=O)CNC2=O)cc1`: in test [1], the half-inhibitory concentration (IC50) was found to be 364 µM. The dissociation constant (Kd) in test [2] was 400 µM.
Consider `CC1NC(=O)N(Cc2ccc(C(C)(C)C)cc2)C1=O` (configuration not stated), for which, in test [1], the IC50 amounted to 220 µM. This molecule also registered a Kd in test [2] of 144 µM.
As for `O=C1CNC(=O)N1Cc1ccc(Cl)c(Cl)c1`, in test [1], the IC50 is above 1000 µM.
For `CCC1NC(=O)N(Cc2ccc(C(C)(C)C)cc2)C1=O` (configuration not stated), the IC50 in test [1] came to 108 µM. Besides, binding in test [2] was put at a Kd of 93 µM.
Turning to `O=C1CNC(=O)N1Cc1ccccc1`, in test [1], the 50% inhibitory concentration (IC50) was above 1000 µM.
On to `CC(C)C1NC(=O)N(Cc2ccc(C(C)(C)C)cc2)C1=O` (configuration not stated), for which the IC50 in test [1] amounted to 21 µM. The molecule also gave a Kd in test [2] of 18 µM.

A word on the IC50: it is the concentration needed to halve the response being measured. Broadly, the Kd is the concentration at which binding is half-saturated. Lower therefore signals tighter binding.
